An excerpt weighted towards active compounds, which were near 2.4% of everything screened.
DNA FID counter: compounds displacing fluorescent DNA intercalator, primary screen, artefact control for HCV NS3 helicase inhibitor project, biochemical, FID fluorescence; actives 0.17% (n = 290,000); inhibition, % at 7.9 µM; AID 1845, 2009; DNA fluorescent intercalator displacement; in the data active = inhibition above about 37%;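 note: 0% = vehicle and 100% = reference compound; higher means more ethidium bromide displaced from hairpin DNA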
UBC13 inh: UBC13 polyubiquitin chain formation inhibitors, primary screen, biochemical, TR-FRET, uHTS; actives 0.47% (n = 330,000); Ubiquitin-conjugating enzyme E2 N (Homo sapiens), P61088; inhibition, % at 20 µM; in the data active = inhibition above about 45%, passing the limit was not always enough
Target sequence (P61088 whole entry, looked up): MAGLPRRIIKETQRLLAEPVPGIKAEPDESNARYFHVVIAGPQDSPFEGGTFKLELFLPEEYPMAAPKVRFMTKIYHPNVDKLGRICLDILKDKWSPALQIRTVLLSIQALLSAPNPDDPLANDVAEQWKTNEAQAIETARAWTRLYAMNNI
ANO1 activ: TMEM16A chloride channel activators or potentiators, primary screen, cell-based, HTS | AID 623877, 2012 | actives 0.3% (n = 340,000) | HEK293 TMEM16A/YFP-H148Q/I152L, iodide quench fluorescence; stronger effect = lower value | Anoctamin-1 (Mus musculus), Q8BHY3 | B-score at 10 µM;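 active = fluorescence-ratio B-score plate-corrected deviation score at least 3 library SD below zero, with starting fluorescence score within 5 deviations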;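 note: channel opened by trigger with iodide after compound preincubation; score built on the fluorescence ratio of max minus min over baseline; more negative score means more quench and so TMEM16A activation or potentiation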
ANO1 block: TMEM16A chloride channel inhibitors, primary screen, cell-based, HTS | Anoctamin-1 (Mus musculus), Q8BHY3 | HEK293 TMEM16A/YFP iodide influx fluorescence, ionomycin | normalized B-score (activity score, 25-100; higher = stronger inhibition) at 10 µM | actives 1.2% (n = 310,000);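 active = ratio plate-corrected score three or more library SD toward inhibition, starting fluorescence score within five deviations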;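 note: score derived from kinetic fluorescence span divided by baseline fluorescence per well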
Apaf-1 inh: inhibitors of human Apaf-1 apoptosome, primary screen, biochemical, DEVD-Rh110 fluorescence, uHTS; Apoptotic protease-activating factor 1 (Homo sapiens), O14727; actives 0.71% (n = 330,000); reconstituted apoptosome caspase-3 activity; inhibition, % at 20 µM; AID 489030, 2010; active = inhibition of at least 40% at 20 µM;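 note: plate controls were DMSO wells for no effect and DEVD-CHO caspase inhibitor wells for full effect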
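System – cell-free apoptosome with Apaf-1, procaspase-3 and caspase-9 · Buffer or medium – pH 7.5 Hepes buffer with CHAPS, BSA, DTT · Also added – cytochrome c with DEVD-Rh110 · Times – 30 min compound preincubation, 50 min activation, room temperature · Technique – Rh110 fluorescence intensity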
TMEM16A reconf: TMEM16A chloride channel inhibitors, confirmation, cell-based, re-confirmation; shares compounds with ANO1 block; HEK293 TMEM16A/YFP-H148Q, iodide quench fluorescence; ionomycin added to raise cell calcium; inhibition, % at 10 µM; actives 39% (n = 2,300); AID 652189, 2013;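 active = mean duplicate percent inhibition, scaled so buffer wells are 0 and the reference blocker 100, over three buffer SD above buffer mean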
HEK293 Ca mobil: calcium mobilization in TMEM16A/YFP HEK293 cells, confirmation, counter-screen for TMEM16A inhibitor project; Fluo4 calcium mobilization; shares compounds with ANO1 block; calcium response (% of ionomycin), % at 10 µM; AID 652231, 2013; actives 2% (n = 2,300);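 active = duplicate-averaged calcium signal over 20% of the ionomycin maximum, relative to buffer baseline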;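 note: each well's signal is peak minus trough fluorescence divided by its pre-addition baseline; 0% = buffer wells and 100% = ionomycin wells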
YFP-HEK293 quench: iodide YFP quench changes in parental YFP-HEK293, counter-screen for TMEM16A inhibitor project, cell-based. shares compounds with ANO1 block. ionomycin. YFP ratio F(max-min)/F0 at 10 µM. 2,300 tested, under 10 active. AID 652233, 2013;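 active = yellow fluorescent protein signal ratio exceeding the buffer control mean by over 5 SD of those controls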;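 note: ratio is mean of duplicate wells from kinetic YFP trace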
ClC-1 rat inh: ClC-1 chloride channel inhibition, selectivity assay for TMEM16A inhibitor project, cell-based, voltage-dependent ClC-1 | shares compounds with ANO1 block | ratio percent, % at 10 µM | CHO ClC-1-YFP, iodide influx fluorescence quench; iodide control reads 0, buffer control 100 | 2,300 tested, under 10 active;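 active = duplicate-mean ratio percent above the mean of iodide-only control wells, which defines zero, plus 5 of their SD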;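 note: higher percent means stronger block of ClC-1 iodide influx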
An asterisk follows results filed as active; i = inactive; . = no result shown.

SMILES	DNA FID counter	UBC13 inh	ANO1 activ	ANO1 block	Apaf-1 inh	TMEM16A reconf	HEK293 Ca mobil	YFP-HEK293 quench	ClC-1 rat inh
O=C(Nc1ccc2c(c1)OCO2)C1CCN(Cc2cnn(-c3ccccc3)c2-n2cccc2)CC1	14	4	i	100*	-10	i	i	-1.1	-11
COc1ccc(C(=O)Nc2sc3c(c2C(=O)NCc2ccco2)CCCC3)cc1OC	-3	30	i	25*	16	i	i	-1.2	-6
COc1ccc([N+](=O)[O-])cc1NCc1ccccc1C	7	-5	i	100*	10	i	i	-1.2	-9
O=C(COc1ccc2ccccc2c1)Nc1ccc(Br)cc1C(=O)O	-21	.	i	100*	.	42%*	i	-0.68	3
O=C(NC1CCCc2ccccc21)c1cccc(F)c1 (stereo not drawn)	.	.	i	.	.	.	.	.	.
CN(CC(=O)Nc1cccc(S(=O)(=O)N2CCOCC2)c1)CC(=O)Nc1ccc(Cl)c(C(F)(F)F)c1	.	7	i	25*	19	i	i	-1.3	-10
CN1CCN(c2nc(-c3ccncc3)nc3ccccc23)CC1	24	-4	.	i	-5	.	.	.	.
CCC(C(=O)OCC(=O)Nc1ccc(OC)cc1OC)c1ccccc1 (stereo not drawn)	-24	-6	i	i	16	.	.	.	.
O=C(NCCc1ccc(Cl)cc1)c1cccc(NC2=NC3CS(=O)(=O)CC3S2)c1 (stereo not drawn)	-9	4	i	i	2	.	.	.	.
O=C(CSc1ncnc2ccccc12)c1ccc2c(c1)OCCO2	-17	24	i	25*	-14	39%*	i	-0.91	-19
COc1ccccc1C(=O)NCCC(=O)NNC(=O)c1ccccc1O	.	8	i	i	5	.	.	.	.
Cc1occc1C(=O)Nc1ccc(Br)cc1F	-8	6	i	100*	0	i	i	-0.87	-11
O=C(COc1ccc(Br)cc1)Nc1ccc(Cc2ccncc2)cc1	-14	9	i	100*	13	i	i	-1.2	-8
O=C(CNS(=O)(=O)c1ccc(F)cc1)N1CCCC1	.	2	i	i	11	.	.	.	.
N#Cc1c(NC(=O)c2ccc([N+](=O)[O-])o2)sc2c1CCC2	8	-78	i	100*	13	41%*	i	-1.2	-6
COc1ccc(-c2ccccc2NC(=O)C2CCCN(Cc3ccc(C)o3)C2)cc1 (stereo not drawn)	2	-1	i	i	4	.	.	.	.
Cc1csc2nc(CSc3nncn3-c3ccccc3)c(Br)n12	-18	-1	i	i	-5	.	.	.	.
COC(C[C@@H]1O[C@H]1[C@@H](O)COCc1ccccc1)OC	.	-5	i	.	1	.	.	.	.
C=CCNCc1cccn1-c1sc2c(c1C#N)CCCC2	12	3	i	25*	2	i	i	-0.76	-5
O=C(O)CCCN1C(=O)/C(=C\c2ccccc2OCc2ccccc2)SC1=S	-18	-8	i	25*	10	i	i	-1.2	-34
O=C(Nc1ccc(Cl)cc1)c1csc(Cc2ccccc2)n1	-8	14	i	25*	2	30%*	i	-0.87	-4
C#CCOCCOCCOCCNc1nc(N2CCN(C(=O)CCCCCCCCCCNC(=O)[C@H](CO)n3cc(CCCSC)nn3)CC2)nc(N2CCN(C(=O)CCCCCCCCCCNC(=O)[C@H](CO)n3cc(CCCSC)nn3)CC2)n1	.	3	i	i	26	.	.	.	.
COc1ccc(CCNC(=O)N2c3ccccc3Sc3ccccc32)cc1	-14	7	i	100*	19	53%*	i	-0.87	-14
O=C(c1cc2c(ccc3ccccc32)oc1=O)N1CCCC1	-7	4	i	100*	6	i	i	-1.1	-8
CSc1nc(C)nc(N/C=C(\C#N)S(=O)(=O)c2ccccc2Cl)n1	-1	-16	i	i	-17	.	.	.	.
SMILES	DNA FID counter	UBC13 inh	ANO1 activ	ANO1 block	Apaf-1 inh	TMEM16A reconf	HEK293 Ca mobil	YFP-HEK293 quench	ClC-1 rat inh
CCCC(=O)c1ccc(N2CCN(C(=O)c3ccccc3)CC2)c(F)c1	-28	6	i	25*	4	i	i	-1.2	-20
O=C(NC(=S)Nc1ccccc1[N+](=O)[O-])c1ccccc1Cl	4	-7	i	i	8	.	.	.	.
COCCn1c(SCC(=O)NC(=O)NC2CCCC2)nc2ccccc2c1=O	.	10	i	.	2	.	.	.	.
NCCCC[C@H]1CNC(=S)N1CCc1cc(C(F)(F)F)cc(C(F)(F)F)c1	22	22	i	i	39	.	.	.	.
Cc1cc(N2CCCC2=O)cc(C)c1S(=O)(=O)NCCOc1ccc(C(C)(C)C)cc1	-25	2	i	25*	20	i	i	-1.1	-29
COc1ccc(S(=O)(=O)N2CCOCC2)cc1NC(=O)CN1CCN(C)CC1	.	4	i	i	-5	.	.	.	.
Cc1ccc(NC(=O)C2CCN(S(=O)(=O)c3ccc4c(c3)OCCO4)CC2)nc1	.	-2	i	i	3	.	.	.	.
COc1ccc(NC(=O)NC23CC4(C)CC(C)(CC(C)(C4)C2)C3)cc1OC	6	1	i	25*	20	i	i	-1.3	3
CCC1(C)Cc2c(sc3[nH]c(=O)[nH]c(=O)c23)CS1 (stereo not drawn)	-3	-3	i	100*	8	i	i	-1.1	-10
Cc1cccc2c(SCC(N)=O)nc(-c3ccccc3)nc12	-16	-3	i	100*	2	i	i	-1.2	-12
CC(C)CSc1nnc2[nH]c(=O)cc(N)n12	3	1	i	i	-3	.	.	.	.

Screening results (PubChem)
